The subject of one assay is Leishmania amazonensis. The experiment in a line: Antileishmanial activity against Leishmania amazonensis MHOM/Br/75/Josefa promastigotes by MTT colorimetric method. Format: functional, organism-based. Summed up:
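Log-phase promastigotes grown at 24 °C in Warren's medium (brain heart infusion with hemin and folic acid) plus 10% fetal bovine serum. Seeded at 2 million cells/mL and preincubated 1 h at 24 °C. Compounds added in water or DMSO (up to 1% v/v), each concentration in triplicate. Incubated three days, viability read by MTT, and IC50 taken as 50% growth inhibition.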
(Tetrazolium dyes change colour on reduction, which living cells bring about.)

Another assay deals with Leishmania chagasi. The experiment in a line: Antileishmanial activity against Leishmania chagasi MHOM/Br/74/PP75 promastigotes by MTT colorimetric method. Format: functional, organism-based. An outline of the steps:
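Log-phase promastigotes kept at 24 °C in Medium 199 plus 10% fetal bovine serum. Seeded at 3 million cells/mL and held 1 h at 24 °C before compound addition in water or DMSO (up to 1% v/v). Each concentration run in triplicate over a three-day incubation. Viability measured by MTT; IC50 is the concentration giving 50% growth inhibition.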

The values that follow come from ChEMBL document CHEMBL1143802, “Synthesis and biological evaluation of some 6-substituted purines” (Eur J Med Chem, 2007).

Usually IC50 stands for the concentration needed to halve the response being measured.

Where only a bound is given, the exact number is not on record here.

As to `c1nc(SCCCNC2CCCCC2)c2nc[nH]c2n1`, the 50% inhibitory concentration (IC50) in the assay on Leishmania amazonensis and in the assay with Leishmania chagasi was more than 227 µM in each case.

On to `NCCSCCCSc1ncnc2[nH]cnc12`, for which the half-inhibitory concentration (IC50) in the assay on Leishmania amazonensis is 50 µM; in the assay with Leishmania chagasi, more than 227 µM.

For the compound `O=C(O)CSc1ncnc2[nH]cnc12`, the IC50 was 39 µM in the assay on Leishmania amazonensis and more than 227 µM with Leishmania chagasi.

`O=C1c2ccccc2C(=O)N1CCCCSc1ncnc2[nH]cnc12`: the IC50 in the assay on Leishmania amazonensis and in the assay with Leishmania chagasi was more than 227 µM throughout.

Regarding `ClCCCSc1ncnc2[nH]cnc12`, the half-maximal inhibitory concentration (IC50) in the assay on Leishmania amazonensis is 50 µM; in the assay on Leishmania chagasi it was more than 227 µM.

Turning to `CO[C@@H]1O[C@H](CSc2ncnc3[nH]cnc23)[C@H]2OC(C)(C)O[C@@H]12`, the IC50 with Leishmania amazonensis and in the assay on Leishmania chagasi was more than 227 µM throughout.

Consider `NCCNCCCSc1ncnc2[nH]cnc12`, for which the IC50 with Leishmania amazonensis and in the assay with Leishmania chagasi was more than 227 µM in each case.

`CC1(C)O[C@H]2[C@@H](O1)[C@@H](CSc1ncnc3[nH]cnc13)O[C@@H]1OC(C)(C)O[C@@H]12`: the half-inhibitory concentration (IC50) in the assay with Leishmania amazonensis and in the assay on Leishmania chagasi was more than 227 µM in each case.

With `CO[C@@H]1O[C@H](CSc2ncnc3[nH]cnc23)[C@@H](O)[C@H]1O`, the half-maximal inhibitory concentration (IC50) in the assay on Leishmania amazonensis was 29 µM; in the assay with Leishmania chagasi it was more than 227 µM.

On to `CCOC(=O)CSc1ncnc2[nH]cnc12`, for which the IC50 in the assay on Leishmania amazonensis and with Leishmania chagasi was more than 227 µM in each case.

As for `CC1(C)O[C@H]2[C@H]3OC(C)(C)O[C@]3(CSc3ncnc4[nH]cnc34)OC[C@H]2O1`, the IC50 in the assay on Leishmania amazonensis and with Leishmania chagasi was more than 227 µM throughout.

Turning to `C[C@@H]1[C@H](O)[C@@H](C)/C=C/C=C/C=C/C=C/C=C/C=C/C=C/[C@H](O[C@@H]2O[C@H](C)[C@@H](O)[C@H](N)[C@@H]2O)C[C@@H]2O[C@](O)(C[C@@H](O)C[C@@H](O)[C@H](O)CC[C@@H](O)C[C@@H](O)CC(=O)O[C@H]1C)C[C@H](O)[C@H]2C(=O)O` [AMPHOTERICIN B], the IC50 in the assay with Leishmania amazonensis worked out at 0.9 µM; in the assay on Leishmania chagasi it was 1.9 µM.

Consider `Sc1ncnc2nc[nH]c12` [MERCAPTOPURINE ANHYDROUS], for which the half-inhibitory concentration (IC50) with Leishmania amazonensis and with Leishmania chagasi was more than 227 µM each time.
